Test [1] can be described thus: Induction of microtubule depolymerisation in rat A-10 cell line measured after 18 hrs by indirect immunofluorescence method. As to conditions: a10. The method, boiled down: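 Rat A-10 cells, chosen because they arrest in interphase without significant mitotic accumulation, were exposed to compounds for 18 h. Cellular microtubules were then visualized by indirect immunofluorescence. EC50 values come from at least three independent experiments.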

In test [2] the test system is U-251. Kind of test: Cytotoxicity against human U251 cell line assessed as inhibition of cell growth after 48 hrs by SRB assay. Type of test: functional, cell-based. To be noted: U-251, 48 h. A general note: In SRB staining, fixed cells bind dye roughly in proportion to their protein.
A short description of test [3]: Inhibition of bovine tubulin polymerization assessed as reduction in extent of assembly preincubated for 15 mins followed by addition of reaction mixture measured after 20 mins by turbidimetric assay. On the set-up: species or system Bos taurus. An outline of the steps: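 After chilling, GTP was added (0.4 mM final). Turbidity at 350 nm was read after a jump from 0 °C to 30 °C.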

The test system of test [4] is MDA-MB-435. The test is described as follows: Antiproliferative activity against human MDA-MB-435 cell line assessed as inhibition of cell proliferation measured after 48 hrs by SRB assay. To be noted: MDA-MB-435, 48 h. The test is classed as functional, cell-based. An outline of the steps: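 MDA-MB-435 melanoma cells were assessed by sulforhodamine B assay. IC50 is the mean ± SD of at least three independent experiments, each run in triplicate.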

Test [5] has as its system HeLa. The test is described as follows: Antiproliferative activity against human HeLa cells assessed as decrease in cell growth measured after 48 hrs by SRB method. The test is classed as functional, cell-based.
Test [6] is described as follows: Relative resistance, ratio of IC50 for inhibition of beta3 Tubulin (unknown origin) expressed in human HeLa cell line assessed as inhibition of cell proliferation to IC50 antiproliferative activity against human HeLa cells.
In test [7] the test system is SK-OV-3. The test is described as follows: Antiproliferative activity against human SK-OV-3 cells assessed as decrease in cell growth measured after 48 hrs by SRB method. Type of test: functional, cell-based. To be noted: SK-OV-3, 48 h.
Test [8] in a line: Antiproliferative activity against human SK-OV-3 MDR-1-6/6 cells expressing Pgp assessed as decrease in cell growth measured after 48 hrs by SRB method. The test is classed as functional. As to conditions: SK-OV-3, 48 h.
A short description of test [9]: Relative resistance, ratio of IC50 for antiproliferative activity against human SK-OV-3 MDR-1-6/6 cells expressing Pgp to IC50 antiproliferative activity against human SK-OV-3 cells. The test is classed as functional.

`COc1ccc2c(N(C)c3ncnc4c3CCC4)cccc2c1`: in [1], the EC50 was over 10000 nM. For the same compound, the IC50 was 133 nM in test [2] and over 20000 nM in [3].

For the compound `COc1cccc2c(N(C)c3nc(C)nc4c3CCC4)cccc12`, in test [1], the concentration giving a half-maximal response (EC50) is 3700 nM. The IC50 in test [4] turned out to be 820 nM; in [2] it was 38.9 nM; in test [5], 1200 nM; in [7] it was 1200 nM; in [8], 1300 nM. Besides, the “Ratio IC50” value is given as 0.7 in test [6] and 1.1 in test [9].

Regarding `COc1ccc2c(N(C)c3nc(C)nc4c3CCC4)cccc2c1`, in test [1], the 50% effective concentration (EC50) is over 10000 nM. Moreover, the half-inhibitory concentration (IC50) in test [2] was 88.3 nM; in test [3], over 20000 nM.

`COc1ccc(N(C)c2nc(C)nc3c2CC(C)C3)cc1` (stereo not drawn) had a concentration for a half-maximal effect (EC50) in test [1] of 282 nM. Also, in [4], the IC50 was found to be 25.7 nM.

Take `COc1cccc2cc(N(C)c3nc(N)nc4c3CCC4)ccc12`: in test [1], the EC50 came out at 26 nM. For the same compound, the half-inhibitory concentration (IC50) amounted to 8.7 nM in test [4], 12.6 nM in test [5], 14.9 nM in test [7] and 19.6 nM in [8]. For the same compound, the figures for the “Ratio IC50” value in test [6] and in test [9] were 0.8 and 1.3, respectively.

As usually defined, the EC50 is the concentration at which the effect is half-maximal. Read a high EC50 as lower potency in that assay. What is called IC50 is the concentration needed to halve the response being measured.

Values taken from ChEMBL document CHEMBL4680306, “The 3-D conformational shape of N-naphthyl-cyclopenta[d]pyrimidines affects their potency as microtubule targeting agents and their antitumor activity” (Bioorg Med Chem, 2021).
